Where a chain is given by its changes, count along the chain named. Names and notes keep the numbering of the source.
Columns and labels:
[1] = target: T1, methionine synthase reductase (MSR), human, I22/S175 background (Homo sapiens, UniProt Q9UBK8, A129T); experiment: isothermal titration calorimetry; type: binding
T1 sequence (Q9UBK8 1-698 A129T): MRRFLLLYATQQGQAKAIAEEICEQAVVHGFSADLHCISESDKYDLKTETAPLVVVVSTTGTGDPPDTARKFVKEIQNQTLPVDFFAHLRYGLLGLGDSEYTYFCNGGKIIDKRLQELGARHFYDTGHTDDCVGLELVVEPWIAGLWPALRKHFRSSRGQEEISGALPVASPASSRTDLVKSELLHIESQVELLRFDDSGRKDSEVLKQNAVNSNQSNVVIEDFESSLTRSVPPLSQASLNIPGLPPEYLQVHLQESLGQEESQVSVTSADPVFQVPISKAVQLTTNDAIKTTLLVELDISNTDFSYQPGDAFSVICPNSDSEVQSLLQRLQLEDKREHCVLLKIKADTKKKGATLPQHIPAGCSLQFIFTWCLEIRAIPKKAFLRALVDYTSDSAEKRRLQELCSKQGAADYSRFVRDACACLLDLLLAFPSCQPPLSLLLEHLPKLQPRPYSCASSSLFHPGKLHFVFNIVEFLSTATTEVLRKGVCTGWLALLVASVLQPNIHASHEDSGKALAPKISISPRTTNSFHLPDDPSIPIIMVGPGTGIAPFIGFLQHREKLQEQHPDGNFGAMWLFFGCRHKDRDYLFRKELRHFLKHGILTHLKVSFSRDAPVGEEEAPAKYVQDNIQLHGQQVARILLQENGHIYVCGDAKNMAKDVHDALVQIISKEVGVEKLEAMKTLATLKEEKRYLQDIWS
Outline: (§1)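 Recombinant wild-type or A129T MSR, 30-50 µM by Bradford and A454, was dialysed overnight against 50 mM Tris-HCl pH 7.5, filtered and degassed. NADP+ (500-850 µM) in the syringe was injected stepwise at 300 s intervals. Heats were corrected for dilution using post-saturation injections and fitted to a single-site model for KA and ΔH°. Runs were done in duplicate or triplicate.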

[2] = target: T2, methionine synthase reductase (MSR), human, I22/S175 background (Homo sapiens, UniProt Q9UBK8); experiment: isothermal titration calorimetry; type: binding
T2 sequence (Q9UBK8 1-698): T1 sequence (Q9UBK8 1-698 A129T) with T129A
Outline: as §1

purified protein = substrate: NC(=O)C1=CN([C@@H]2O[C@H](COP(=O)(O)OP(=O)(O)OC[C@H]3O[C@@H](n4cnc5c(N)ncnc54)[C@H](OP(=O)(O)O)[C@@H]3O)[C@@H](O)[C@H]2O)C=CC1; experiment: purified protein; type: biochemical, Homo sapiens; conditions: cytochrome c as acceptor, 50 mM Tris pH 7.5, 37°C

Molecule `NC(=O)c1ccc[n+]([C@@H]2O[C@H](COP(=O)(O)OP(=O)(O)OC[C@H]3O[C@@H](n4cnc5c(N)ncnc54)[C@H](OP(=O)(O)O)[C@@H]3O)[C@@H](O)[C@H]2O)c1` [NADP^+] has a Kd [1] of 32 ± 2.9 µM and a Kd [2] of 54 ± 5.3 µM.

B1: methionine synthase reductase (MSR), human, I22/S175 background (Homo sapiens; A129T) (protein)
chain: T1 sequence (Q9UBK8 1-698 A129T)
B1 gave a Km (purified protein) of 2.8 µM.

From publication PMC2645915 (Biochemistry, 2008)
